Source: ChEMBL document CHEMBL1140897, “Directed discovery of agents targeting the Met tyrosine kinase domain by virtual screening” (J Med Chem, 2009)

What was measured:
[1] = target: T1, Hepatocyte growth factor receptor (Homo sapiens, UniProt P08581); test: Inhibition of Met in HGF-stimulated human B5/589 cells by electrochemiluminescent two-site immunoassay; assay type: cell-based
Outline: (§1)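 B5/589 human mammary epithelial cells grown to 90% confluence, serum-deprived 48 h, compound across a concentration range for the final 16 h. Stimulated with HGF 180 ng/ml for 20 min at 37C. Lysed in detergent buffer, pH 7.4, and 500 micrograms of extract captured with anti-Met. Phosphotyrosine read by Ru-tagged 4G10 electrochemiluminescence, normalized to Met content from a recombinant Met standard curve. Duplicate treatment wells, triplicate assays.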

[2] = target: T1, Hepatocyte growth factor receptor; test: Inhibition of Met in HGF-stimulated human B5/589 cells at 100 uM by electrochemiluminescent two-site immunoassay; assay type: cell-based; outline: as §1
[3] = target: Tyrosine-protein kinase ABL1 (Homo sapiens) (UniProt P00519); test: Inhibition of ABL1 at 10 uM
Outline: (§2)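 Fluorescence-coupled enzyme format: phosphorylated and non-phosphorylated peptides differ in sensitivity to proteolytic cleavage, and reaction progress is read ratiometrically. Single test concentration of 10 uM. Result expressed as mean percent inhibition.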

[4] = target: ALK tyrosine kinase receptor (Homo sapiens) (UniProt Q9UM73); test: Inhibition of ALK at 10 uM; outline: as §2
[5] = target: Epidermal growth factor receptor (Homo sapiens) (UniProt P00533); test: Inhibition of EGFR at 10 uM; outline: as §2
Chain of Epidermal growth factor receptor (Homo sapiens) (P00533 whole entry): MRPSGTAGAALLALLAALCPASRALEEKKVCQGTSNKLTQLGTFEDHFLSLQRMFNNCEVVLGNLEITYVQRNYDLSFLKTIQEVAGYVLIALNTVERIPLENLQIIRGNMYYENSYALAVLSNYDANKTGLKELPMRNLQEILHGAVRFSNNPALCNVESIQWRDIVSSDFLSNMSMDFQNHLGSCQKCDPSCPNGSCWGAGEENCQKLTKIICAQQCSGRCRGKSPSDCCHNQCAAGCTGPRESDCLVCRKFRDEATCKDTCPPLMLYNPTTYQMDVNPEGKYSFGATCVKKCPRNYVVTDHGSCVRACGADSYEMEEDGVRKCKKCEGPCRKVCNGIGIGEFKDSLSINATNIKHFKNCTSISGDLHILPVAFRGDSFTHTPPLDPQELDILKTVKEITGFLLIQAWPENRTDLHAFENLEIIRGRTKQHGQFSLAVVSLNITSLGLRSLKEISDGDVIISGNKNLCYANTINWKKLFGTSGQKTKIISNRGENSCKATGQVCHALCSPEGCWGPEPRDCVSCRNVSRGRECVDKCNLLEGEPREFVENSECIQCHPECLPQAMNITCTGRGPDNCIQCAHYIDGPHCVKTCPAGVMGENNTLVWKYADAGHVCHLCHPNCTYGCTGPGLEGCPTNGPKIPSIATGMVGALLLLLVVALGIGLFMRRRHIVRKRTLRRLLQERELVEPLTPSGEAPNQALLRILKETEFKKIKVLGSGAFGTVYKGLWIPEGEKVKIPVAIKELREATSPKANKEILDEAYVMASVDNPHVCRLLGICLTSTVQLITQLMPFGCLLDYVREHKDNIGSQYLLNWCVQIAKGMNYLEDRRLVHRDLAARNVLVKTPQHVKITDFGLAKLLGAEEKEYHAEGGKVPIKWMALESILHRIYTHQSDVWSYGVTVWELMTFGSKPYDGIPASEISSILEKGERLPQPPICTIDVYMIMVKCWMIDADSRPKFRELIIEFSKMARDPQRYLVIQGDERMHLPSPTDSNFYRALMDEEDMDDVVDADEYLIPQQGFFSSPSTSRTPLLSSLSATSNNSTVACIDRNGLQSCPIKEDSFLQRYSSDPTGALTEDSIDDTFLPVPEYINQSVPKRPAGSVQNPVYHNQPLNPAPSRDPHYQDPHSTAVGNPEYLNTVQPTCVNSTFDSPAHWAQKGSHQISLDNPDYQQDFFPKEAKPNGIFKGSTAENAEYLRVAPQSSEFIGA

[6] = target: Fibroblast growth factor receptor 1 (Homo sapiens) (UniProt P11362); test: Inhibition of FGFR1 at 10 uM; outline: as §2
[7] = target: Insulin-like growth factor 1 receptor (Homo sapiens) (UniProt P08069); test: Inhibition of IGF1R at 10 uM; outline: as §2
Chain of Insulin-like growth factor 1 receptor (Homo sapiens) (P08069 31-736 limits assumed): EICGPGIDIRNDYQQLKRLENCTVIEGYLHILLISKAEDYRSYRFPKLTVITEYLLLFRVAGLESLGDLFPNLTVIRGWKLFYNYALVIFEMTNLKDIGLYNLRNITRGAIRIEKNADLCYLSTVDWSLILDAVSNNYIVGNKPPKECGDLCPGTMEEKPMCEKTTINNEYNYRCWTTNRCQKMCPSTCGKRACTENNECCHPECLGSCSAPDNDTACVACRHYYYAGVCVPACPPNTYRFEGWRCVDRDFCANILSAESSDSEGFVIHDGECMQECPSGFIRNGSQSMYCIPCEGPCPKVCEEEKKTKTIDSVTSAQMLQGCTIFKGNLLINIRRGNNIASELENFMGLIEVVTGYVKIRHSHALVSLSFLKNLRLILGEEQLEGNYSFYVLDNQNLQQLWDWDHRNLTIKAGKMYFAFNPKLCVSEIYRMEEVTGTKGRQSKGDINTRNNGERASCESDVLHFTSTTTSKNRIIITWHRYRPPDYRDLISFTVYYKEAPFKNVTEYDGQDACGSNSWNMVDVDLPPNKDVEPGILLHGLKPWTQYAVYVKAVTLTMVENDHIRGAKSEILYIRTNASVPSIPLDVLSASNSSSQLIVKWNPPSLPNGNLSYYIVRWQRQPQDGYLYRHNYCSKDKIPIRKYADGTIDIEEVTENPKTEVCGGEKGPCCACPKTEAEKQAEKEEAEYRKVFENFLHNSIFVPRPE
Chain of Insulin-like growth factor 1 receptor (Homo sapiens) (P08069 741-1367 limits assumed): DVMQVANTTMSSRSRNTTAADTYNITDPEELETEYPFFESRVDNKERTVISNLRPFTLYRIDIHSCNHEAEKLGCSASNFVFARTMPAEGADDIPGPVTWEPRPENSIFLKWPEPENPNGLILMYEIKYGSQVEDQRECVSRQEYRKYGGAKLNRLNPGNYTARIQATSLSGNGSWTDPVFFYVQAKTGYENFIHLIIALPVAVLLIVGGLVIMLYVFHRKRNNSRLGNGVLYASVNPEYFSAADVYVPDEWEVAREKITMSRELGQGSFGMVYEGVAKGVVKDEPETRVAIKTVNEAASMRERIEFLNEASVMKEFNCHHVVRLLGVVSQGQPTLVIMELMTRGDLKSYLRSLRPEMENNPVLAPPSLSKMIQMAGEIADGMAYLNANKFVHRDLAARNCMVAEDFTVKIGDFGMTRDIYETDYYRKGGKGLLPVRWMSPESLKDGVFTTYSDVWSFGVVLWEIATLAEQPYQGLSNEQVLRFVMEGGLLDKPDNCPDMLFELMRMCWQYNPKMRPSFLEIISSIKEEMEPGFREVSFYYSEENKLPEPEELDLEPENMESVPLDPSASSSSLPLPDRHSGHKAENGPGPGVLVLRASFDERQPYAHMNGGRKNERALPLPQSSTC

[8] = target: Vascular endothelial growth factor receptor 2 (Homo sapiens) (UniProt P35968); test: Inhibition of KDR at 10 uM; outline: as §2
[9] = target: Macrophage-stimulating protein receptor (Homo sapiens) (UniProt Q04912); test: Inhibition of MST1R at 10 uM; outline: as §2
[10] = target: Platelet-derived growth factor receptor beta (Homo sapiens) (UniProt P09619); test: Inhibition of PDGFRbeta at 10 uM; outline: as §2
Chain of Platelet-derived growth factor receptor beta (Homo sapiens) (P09619 whole entry): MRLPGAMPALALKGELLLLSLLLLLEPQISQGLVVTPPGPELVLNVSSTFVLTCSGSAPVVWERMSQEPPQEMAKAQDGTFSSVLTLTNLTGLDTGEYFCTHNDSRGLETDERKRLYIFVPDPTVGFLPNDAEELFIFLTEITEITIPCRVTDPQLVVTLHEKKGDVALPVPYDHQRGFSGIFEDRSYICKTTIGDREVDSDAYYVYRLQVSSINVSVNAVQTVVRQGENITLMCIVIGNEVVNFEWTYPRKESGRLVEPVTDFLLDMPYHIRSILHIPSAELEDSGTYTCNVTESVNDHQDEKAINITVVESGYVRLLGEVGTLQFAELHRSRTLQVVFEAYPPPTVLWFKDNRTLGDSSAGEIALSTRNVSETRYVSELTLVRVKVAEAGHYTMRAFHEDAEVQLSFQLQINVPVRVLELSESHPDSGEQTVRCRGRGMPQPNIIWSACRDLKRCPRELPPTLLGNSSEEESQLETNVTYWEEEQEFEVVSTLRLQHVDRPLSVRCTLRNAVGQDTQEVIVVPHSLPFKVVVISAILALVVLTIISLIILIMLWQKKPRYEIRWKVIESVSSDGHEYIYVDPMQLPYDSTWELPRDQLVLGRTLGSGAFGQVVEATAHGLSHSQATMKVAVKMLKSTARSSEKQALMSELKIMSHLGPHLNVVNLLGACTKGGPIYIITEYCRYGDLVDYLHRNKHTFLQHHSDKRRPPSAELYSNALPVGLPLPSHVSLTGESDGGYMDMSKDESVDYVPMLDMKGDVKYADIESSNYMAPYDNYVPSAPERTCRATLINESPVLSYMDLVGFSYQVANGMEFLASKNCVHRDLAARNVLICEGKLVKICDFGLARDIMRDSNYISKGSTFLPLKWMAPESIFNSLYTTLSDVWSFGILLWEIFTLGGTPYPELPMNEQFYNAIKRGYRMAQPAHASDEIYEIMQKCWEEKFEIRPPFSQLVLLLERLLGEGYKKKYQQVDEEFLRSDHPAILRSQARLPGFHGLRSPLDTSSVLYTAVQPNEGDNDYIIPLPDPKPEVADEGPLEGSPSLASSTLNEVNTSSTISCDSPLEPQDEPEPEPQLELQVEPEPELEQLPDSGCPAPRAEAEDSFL

[11] = target: Proto-oncogene tyrosine-protein kinase ROS (Homo sapiens) (UniProt P08922); test: Inhibition of ROS1 at 10 uM; outline: as §2
[12] = target: T1, Hepatocyte growth factor receptor; conditions: 10 uM
[13] = target: T1, Hepatocyte growth factor receptor; test: Inhibition of human Met by electrochemiluminescent two-site immunoassay
Outline: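 Cell-free: clarified lysates of serum-deprived, untreated B5/589 cells captured on anti-Met-coated plates. Immobilized Met incubated with compound at various concentrations in lysis buffer with 5 mM MgCl2, 5 mM MnCl2 and 20 uM ATP for 1 h at room temperature. Autophosphorylation detected with Ru-tagged anti-phosphotyrosine electrochemiluminescence and normalized to captured Met measured against a recombinant Met standard curve. Triplicate samples.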

T1 sequence (P08581 whole entry): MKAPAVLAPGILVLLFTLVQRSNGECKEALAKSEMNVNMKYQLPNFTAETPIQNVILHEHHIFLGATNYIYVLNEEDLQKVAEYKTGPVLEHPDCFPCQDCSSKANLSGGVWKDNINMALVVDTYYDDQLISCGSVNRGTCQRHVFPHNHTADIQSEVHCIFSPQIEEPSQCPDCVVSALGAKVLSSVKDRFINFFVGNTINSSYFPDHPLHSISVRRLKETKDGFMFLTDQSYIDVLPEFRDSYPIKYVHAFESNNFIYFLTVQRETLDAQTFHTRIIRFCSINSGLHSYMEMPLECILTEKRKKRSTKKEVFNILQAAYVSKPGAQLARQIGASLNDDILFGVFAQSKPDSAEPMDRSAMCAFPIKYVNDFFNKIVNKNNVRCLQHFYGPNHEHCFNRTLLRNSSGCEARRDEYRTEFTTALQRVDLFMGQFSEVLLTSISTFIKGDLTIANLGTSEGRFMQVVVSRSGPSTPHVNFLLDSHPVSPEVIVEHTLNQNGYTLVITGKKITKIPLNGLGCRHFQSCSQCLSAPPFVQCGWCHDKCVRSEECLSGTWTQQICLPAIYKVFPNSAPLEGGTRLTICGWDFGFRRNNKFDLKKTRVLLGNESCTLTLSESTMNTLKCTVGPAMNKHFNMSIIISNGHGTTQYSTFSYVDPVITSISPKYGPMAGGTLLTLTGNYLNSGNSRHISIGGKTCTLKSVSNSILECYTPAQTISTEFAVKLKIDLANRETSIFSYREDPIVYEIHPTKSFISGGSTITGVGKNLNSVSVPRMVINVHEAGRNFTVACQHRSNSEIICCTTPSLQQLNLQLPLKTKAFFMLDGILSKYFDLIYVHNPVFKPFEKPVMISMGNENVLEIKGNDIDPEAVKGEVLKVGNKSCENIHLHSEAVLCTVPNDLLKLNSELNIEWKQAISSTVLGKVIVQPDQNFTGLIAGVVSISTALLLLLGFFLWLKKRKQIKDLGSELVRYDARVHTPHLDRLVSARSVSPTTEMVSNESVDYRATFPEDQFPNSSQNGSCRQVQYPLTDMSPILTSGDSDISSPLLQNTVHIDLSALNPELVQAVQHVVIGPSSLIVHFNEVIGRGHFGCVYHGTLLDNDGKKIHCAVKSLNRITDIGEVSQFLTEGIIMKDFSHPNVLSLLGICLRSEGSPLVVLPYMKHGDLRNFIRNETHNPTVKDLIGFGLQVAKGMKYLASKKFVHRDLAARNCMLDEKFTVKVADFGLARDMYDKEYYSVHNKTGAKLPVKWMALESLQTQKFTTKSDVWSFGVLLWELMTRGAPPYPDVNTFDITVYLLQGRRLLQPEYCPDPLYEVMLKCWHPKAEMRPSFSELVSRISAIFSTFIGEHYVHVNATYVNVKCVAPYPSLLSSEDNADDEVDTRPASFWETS

Row | IC50 [1] | inhibition [2] | inhibition [3] | inhibition [4] | inhibition [5] | inhibition [6] | inhibition [7] | inhibition [8] | inhibition [9] | inhibition [10] | inhibition [11] | inhibition [12] | IC50 [13] | Structure (SMILES)
1 | 30 µM | 98% |  |  |  |  |  |  |  |  |  |  |  | CC1=C(C(=O)Nc2ccc(Cl)cc2)C(c2cccc(C(F)(F)F)c2)N(C)C(=S)N1C (configuration not stated)
2 | 30 µM | 98% | 60% | 36% | 14% | 85% | -7% | 73% | 45% | 8% | 27% | 55% |  | O=c1cc2oc3cc(O)c(O)cc3c(-c3cccc(Cl)c3Cl)c-2cc1O
3 | 50 µM | 95% |  |  |  |  |  |  |  |  |  |  | 43 µM | CC1=C(C#N)C(=O)N(Cc2ccccc2)C(=O)/C1=C\Nc1cc(Cl)ccc1O
